CXCR6 block: CXCR6 receptor inhibitors, primary screen, cell-based, beta-arrestin, luminescence, CHO-K1 PathHunter, 1536-well | hit rate 0.36% among 360,000 | inhibition, % at 20 µM | C-X-C chemokine receptor type 6 (Homo sapiens), O00574; in the data active means inhibition above about 34%, passing the limit was not always enough;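 further: antagonist mode with CXCL16 agonist at 10 nM final; 0% = 10 nM CXCL16 with DMSO and 100% = unstimulated wells without agonist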
CCR6 antagonist: CCR6 receptor antagonists, primary screen, cell-based, CHO-K1, luminescence, beta-arrestin, uHTS. C-C chemokine receptor type 6 (Homo sapiens), P51684. CHO-K1 CCR6 PathHunter beta-arrestin, CCL20-stimulated. inhibition, % at 20 µM. hit rate 0.49% among 340,000. AID 493098, 2011;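 active means compounds whose inhibition of the agonist-driven luminescence signal at 20 µM reaches about 50%, limit read from the data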;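 further: cells stimulated with CCL20 at 14 nM final; plate controls were DMSO with CCL20 for no effect and DMSO without agonist for full effect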
APJ antag: antagonists of human apelin receptor APJ, primary screen, CHO-K1 cells, beta-arrestin complementation, luminescence. P35414. inhibition, % at 20 µM. hit rate 0.32% among 330,000;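 active means inhibition above about 40% at 20 µM, limit read from the data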;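 further: cells challenged with 10 nM apelin-13 agonist together with compound; plate controls were apelin-13 plus DMSO wells for no effect and DMSO wells lacking apelin-13 for full effect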
Target sequence (P35414 whole entry, looked up): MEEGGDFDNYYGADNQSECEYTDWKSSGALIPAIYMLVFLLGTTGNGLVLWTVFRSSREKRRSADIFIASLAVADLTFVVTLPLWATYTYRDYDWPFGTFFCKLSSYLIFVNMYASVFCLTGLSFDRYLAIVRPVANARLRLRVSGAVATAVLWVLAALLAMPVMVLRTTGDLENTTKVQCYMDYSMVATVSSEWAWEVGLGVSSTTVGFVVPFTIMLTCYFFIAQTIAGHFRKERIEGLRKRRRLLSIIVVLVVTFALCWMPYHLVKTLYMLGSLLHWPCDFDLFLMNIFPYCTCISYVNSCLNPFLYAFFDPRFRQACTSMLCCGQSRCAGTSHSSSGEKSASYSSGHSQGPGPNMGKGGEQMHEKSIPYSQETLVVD
APJ agonist: agonists of human apelin receptor APJ, primary screen, CHO-K1 cells, PathHunter beta-arrestin, luminescence | P35414 | 0% DMSO wells, 100% apelin | activation, % at 20 µM | hit rate 0.11% among 330,000 | AID 2520, 2010;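 active means activation more than six SD over the plate average, tested at 20 µM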;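 further: 0% = DMSO alone and 100% = apelin-13 at 10 nM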
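Assay system: CHO-K1 cells stably expressing ProLink-tagged human APJ and arrestin–beta-gal acceptor. Compound dosing: 20 µM single point, 1% DMSO. Times: 16-18 h seeding, 90 min dark compound exposure, 60 min detection. Detection: beta-gal luminescence. Evaluation: APJ–arrestin association signal. Controls: negative DMSO alone, positive Apelin-13 at 10 nM.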
EBI2 block: EBI2 receptor antagonists, beta-arrestin recruitment, primary screen, cell-based, luminescence, 7a,25-OHC stimulation, uHTS. hit rate 0.81% among 360,000. G-protein coupled receptor 183 (Homo sapiens), P32249. inhibition, % at 5 µM. 7a,25-OHC stimulated; in the data active means inhibition above about 38%;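 further: enzyme fragment complementation signal reports receptor beta-arrestin coupling in cells; 0% = agonist plus DMSO wells and 100% = wells without agonist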
EBI2 conf: EBI2 antagonist hit retest, beta-arrestin, confirmation, cell-based, single concentration, luminescence, 7a,25-OHC stimulation | shares compounds with EBI2 block | inhibition, % at 5 µM | 7a,25-OHC antagonism | hit rate 29% among 2,400 | AID 651997, 2013;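 active means inhibition of at least 50%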
EBI2 ag: EBI2 agonist activity of antagonist hits, confirmation, counter-screen for EBI2 antagonist project, cell-based, single concentration, agonist mode, luminescence. activation, % at 5 µM. EBI2-expressing cells, 60 min; 0% vehicle, 100% 7α,25-dihydroxycholesterol control. shares compounds with EBI2 block. 2,400 tested, under 10 active;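 active means activation of at least 50%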
bGal cs: E. coli beta-galactosidase enzyme inhibition, confirmation, counter-screen for EBI2 antagonist project, biochemical, luminescence, single concentration. shares compounds with EBI2 block. purified beta-galactosidase, luminescent Galacton Star, 15 min. inhibition, % at 5 µM. hit rate 1% among 2,400;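 active means replicate-average signal at least 3 plate SD below neutral wells, shown as high inhibition, flagging enzyme-inhibiting false positives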;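 further: 0% = DMSO wells with enzyme and 100% = wells lacking enzyme; higher means stronger loss of beta-gal luminescence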
Starred values were filed as active, the others as inactive; x = not tested or not shown. Sampled rows, rich in hits. Any-hit rate of the full collection: about 1.5%.

SMILES	CXCR6 block	CCR6 antagonist	APJ antag	APJ agonist	EBI2 block	EBI2 conf	EBI2 ag	bGal cs
CN1CCN(C(=O)c2cc3cc(Cl)ccc3[nH]2)CC1	2	9	-12	-2	56*	32	1	3
Nc1ccn([C@@H]2O[C@H](C(=O)N3CCN(c4ccc(Cl)cn4)CC3)[C@@H](O)[C@H]2O)c(=O)n1	-5	x	x	x	-4	x	x	x
NS(=O)(=O)c1ccc(N/N=C/c2cn(-c3ccccc3)nc2-c2cccs2)cc1	-14	-1	-22	2	41*	30	1	6
Cc1cc(C)c(C)c(C(=O)CSc2nnc(-c3ccc4[nH]c(C)c(C)c4c3)o2)c1C	-5	0	2	0	52*	56*	2	-3
Cc1noc(C)c1NC(=O)N1C[C@H](O)COC[C@H]2O[C@@H](CC(=O)NCC3CCCCC3)CC[C@@H]21	x	x	x	x	1	x	x	x
COc1ccccc1C(NC(=O)C1CCN(CCOc2ccc3ccccc3c2)CC1)c1ccccn1 (stereo unspecified)	16	x	x	x	45*	18	0	8
C=CCNC(=O)CN(Cc1ccccc1)S(=O)(=O)c1ccccc1	0	2	11	-5	-3	x	x	x
CC(C)(C)c1ccc(/C=N/NC(=S)NCc2ccccc2)cc1	10	20	-3	-2	18	x	x	x
CC(NC(=O)CCCOc1ccc(Cl)cc1)c1ccccc1 (stereo unspecified)	-10	5	0	5	44*	10	-1	-11
Cc1cc(NC(=O)CSc2ccc(-c3ccc(Br)cc3)nn2)no1	0	-12	-35	2	4	x	x	x
Cc1cccc(OCc2nnc(SCC(=O)N3c4ccccc4CCc4ccccc43)o2)c1	4	19	2	-2	52*	5	0	3
Nc1nccc(NCCSCc2ccccc2)n1	-8	3	x	x	-1	x	x	x
CCn1cnc2cc(NCc3ccc(OC)cc3)ccc21	2	-13	-5	-2	1	x	x	x
O=C(Cc1ccc(S(=O)(=O)N2CCOCC2)s1)N1CCN(c2cccc(C(F)(F)F)c2)CC1	-8	20	-10	10	-11	x	x	x
CCC(C(=O)c1ccc2ncccc2c1)c1ccccc1 (stereo unspecified)	-2	10	10	-4	61*	46	1	-3
CCOc1cc(/C=N/NC(=O)COc2nc(C)cc(COC)c2C#N)ccc1O	3	-15	0	-2	62*	36	2	1
CN(C)CCCN(C(=O)CCc1ccccc1)c1nc2ccc(F)cc2s1	-6	6	6	-2	1	x	x	x
CN(Cc1cccc(F)c1)C(=O)c1cccc(S(=O)(=O)N2CCN(Cc3ccccc3)CC2)c1	-15	1	1	-3	5	x	x	x
CC(C)CNC(=S)N1CCC(Cc2ccccc2)CC1	-14	3	0	4	-6	x	x	x
COc1cccc(C(=O)c2c(-c3ccccc3)ncc3cc(OC)c(OC)cc23)c1	3	27	x	x	85*	56*	0	-14
CCCCCn1c(SCc2ccncc2)nc2cc(C(=O)NCc3ccco3)ccc2c1=O	16	17	-8	-4	38*	21	0	6
O=C(CCc1ccccc1F)N1CCN(c2ccc(C(F)(F)F)cn2)CC1	-1	-2	9	-1	2	x	x	x
CCOC(=O)c1c2ccc(OCC(=O)N/N=C/c3ccc(C)cc3)cc2n2ccccc12	-24	-1	-68	5	48*	38	1	8
COC(=O)c1cccc(NC(=O)c2ccc3c(c2)C(=O)N(CC2CCCO2)C3=O)c1 (stereo unspecified)	7	8	12	5	44*	31	0	-19
c1ccc(OCCNc2nc(NCC3CC3)nc3cc(-c4ccccc4)sc23)cc1	20	x	x	x	68*	62*	-1	-10
SMILES	CXCR6 block	CCR6 antagonist	APJ antag	APJ agonist	EBI2 block	EBI2 conf	EBI2 ag	bGal cs
O=C(CSc1ccc2nc(-c3ccccc3)cn2n1)NCC1CCCO1 (stereo unspecified)	1	-6	26	-2	6	x	x	x
COc1ccc(OCCN2CCC(C(=O)NC(c3ccccc3)c3ccc4ccccc4n3)CC2)cc1 (stereo unspecified)	15	x	x	x	49*	14	-1	-13
CC1CCN(Cc2c(C(=O)N/N=C/c3cc(Br)ccc3O)nnn2-c2nonc2N)CC1	5	41	4	-1	-3	x	x	x
CCOC(=O)N1CCN(C(=O)COC(=O)Cc2ccc(OC)cc2)CC1	-1	15	1	2	-8	x	x	x
Cc1ccc(NC(=O)c2ccc(S(=O)(=O)N3CCC(C)CC3)cc2)cc1	-3	6	9	-1	53*	12	2	4
COc1ccccc1-n1cc(C(=O)N2CCCC(CO)(Cc3ccccc3C)C2)cn1 (stereo unspecified)	1	14	1	-3	10	x	x	x
O=C(CCNc1ccc(F)cc1)c1cc2ccccc2o1	-1	5	-17	-1	2	x	x	x
CCOC(=O)N1CCN(C(=O)COc2ccc3ccccc3c2Br)CC1	-10	-1	1	10	52*	24	-1	-7
COc1cc(/C=N/NC(=O)Nc2cccc3nsnc23)cc(OC)c1OC	1	-19	x	x	-4	x	x	x
O=C(O)c1ccc(COc2ccc3c4c(c(=O)oc3c2)CCC4)o1	-5	10	3	-9	-2	x	x	x
CCC(CC)C(=O)N(C)c1c(C)nc2c(OCc3ccccc3C)cccn12	1	x	x	x	-1	x	x	x
CCN(Cc1ccccc1)C(c1cccs1)c1nnnn1C1CCCCC1 (stereo unspecified)	16	29	19	-2	49*	19	-1	-13
O=C(COC(=O)c1cnccn1)NCc1ccccc1Cl	-1	x	x	x	-7	x	x	x
COc1ccc(-n2c(-c3ccco3)nc3c(cnn3-c3ccc(C)cc3)c2=O)cc1	7	4	8	1	43*	38	0	0
O=C(CSc1ccc(Cl)cc1)Nc1ccccc1N1CCN(C(=O)c2ccc(Cl)cc2)CC1	9	11	-1	0	43*	14	0	5
COc1ccc(OCC(O)CNC(=O)c2ccc(OC)cc2)cc1 (stereo unspecified)	4	12	9	-1	21	x	x	x
O=S(=O)(c1ccc(C(F)(F)F)cc1)N1CCN(CCc2ccccc2)CC1	-15	0	0	-1	11	x	x	x

Source: PubChem BioAssay (Sanford-Burnham Center for Chemical Genomics)
